Assay results as given in ChEMBL document CHEMBL1121582, “Structure-activity relationship of diphenylthiourea antivirals” (1980).

Experiments:
Type in all cases: functional
Homo sapiens [1] = species on record: Homo sapiens; experiment: Antiviral activity was evaluated in vitro against human Coxsackie virus as antiviral affect in agar-diffusion plaque-inhibition test (- => inhibition, diameter < = 5 mm)
How it was run: (§1)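 FL cell monolayers in 90 mm dishes infected with virus dose giving semiconfluent plaques (adsorption 60 min, 20 °C), then 1% agar overlay in Eagle MM with 10% heated calf serum. Compound, 0.1 mL of usually 2-4% ethanol solution, was placed in 6 mm glass cylinders set in the agar. Concentrations were preliminarily checked as well-tolerated by the cells. Incubation was 24-48 h at 37 °C, followed by a second overlay of 1.5% agar with 0.02% neutral red. Read-out was the diameter of the plaque-inhibition zone and the cytotoxicity zone, using 3-5 cylinders per compound in ≥2 dishes. Scoring: - Δϕ ≤5 mm; ± 6-10; + 11-20; ++ ≥20 mm.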

[2] = Antiviral activity was evaluated in vitro against human poliovirus as antiviral affect in agar-diffusion plaque-inhibition test (- => inhibition, diameter < = 5 mm)
How it was run: (§2)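 FL cell monolayers were infected with virus (adsorption 60 min at 20 °C) at a dose giving semiconfluent plaques in 24-48 h at 37 °C. Cells were overlaid with 1% agar in Eagle medium with 10% heated calf serum. 0.1 mL of compound, usually a 2-4% solution, went into 6 mm glass cylinders set in the agar. A second overlay held 0.02% neutral red. Plaque-inhibition and cytotoxicity zone diameters (mm) were read using 3-5 cylinders in at least two dishes. Grading: -, ≤5 mm; ±, 6-10; +, 11-20; ++, ≥20.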

Poliovirus 1 [3] = experiment: Antiviral activity was evaluated in vitro against human poliovirus as inhibition zone in agar-diffusion plaque-inhibition test; how it was run: as §2
Poliovirus 1 [4] = experiment: Antiviral activity was evaluated in vitro against human poliovirus as toxicity zone in agar-diffusion plaque-inhibition test; how it was run: as §2
[5] = Antiviral activity was evaluated in vitro against human poliovirus as antiviral affect in agar-diffusion plaque-inhibition test - => inhibition diameter < = 5 mm; how it was run: as §2
Homo sapiens [6] = species on record: Homo sapiens; experiment: Antiviral activity was evaluated in vitro against human poliovirus as antiviral affect in agar-diffusion plaque-inhibition test(- => inhibition, diameter < = 5 mm); how it was run: as §2
cells [7] = details: Homo sapiens
cells [8] = details: Homo sapiens; remark: listed apart in the source
Homo sapiens [9] = species on record: Homo sapiens; experiment: Antiviral activity was evaluated in vitro against human ECHO virus as antiviral affect in agar-diffusion plaque-inhibition test(- => inhibition, diameter < = 5 mm); how it was run: as §2
[10] = Antiviral activity was evaluated in vitro against human ECHO virus as toxicity zone in agar-diffusion plaque-inhibition test; how it was run: as §2
cells [11] = details: Homo sapiens; remark: listed apart in the source
Homo sapiens [12] = species on record: Homo sapiens; experiment: Antiviral activity was evaluated in vitro against human poliovirus as antiviral affect in agar-diffusion plaque-inhibition test (+/- => inhibition, diameter = 6-10 mm); how it was run: as §2
Homo sapiens [13] = species on record: Homo sapiens; experiment: Antiviral activity was evaluated in vitro against human Coxsackie virus as antiviral affect in agar-diffusion plaque-inhibition test(- => inhibition, diameter < = 5 mm); how it was run: as §2
[14] = Antiviral activity was evaluated in vitro against human Coxsackie virus as toxicity zone in agar-diffusion plaque-inhibition test; how it was run: as §2
[15] = Antiviral activity was evaluated in vitro against human ECHO virus as antiviral affect in agar-diffusion plaque-inhibition test (- => inhibition, diameter < = 5 mm); how it was run: as §1
Homo sapiens [16] = species on record: Homo sapiens; experiment: Antiviral activity was evaluated in vitro against human Coxsackie virus as antiviral affect in agar-diffusion plaque-inhibition test (- =>inhibition, diameter < = 5 mm); how it was run: as §1
Homo sapiens [17] = species on record: Homo sapiens; experiment: Antiviral activity was evaluated in vitro against human ECHO virus as antiviral affect in agar-diffusion plaque-inhibition test (+/- =>inhibition, diameter 6-10 mm); how it was run: as §2
Homo sapiens [18] = species on record: Homo sapiens; experiment: Antiviral activity was evaluated in vitro against human Coxsackie virus as antiviral affect in agar-diffusion plaque-inhibition test (+/- => inhibition, diameter 6-10 mm); how it was run: as §2
Homo sapiens [19] = species on record: Homo sapiens; experiment: Antiviral activity was evaluated in vitro against human ECHO virus as antiviral affect in agar-diffusion plaque-inhibition test (+ => inhibition diameter = 11-20 mm); how it was run: as §2
Homo sapiens [20] = species on record: Homo sapiens; experiment: Antiviral activity was evaluated in vitro against human Coxsackie virus as antiviral affect in agar-diffusion plaque-inhibition test (- => inhibition diameter < = 5 mm); how it was run: as §1
Homo sapiens [21] = species on record: Homo sapiens; experiment: Antiviral activity was evaluated in vitro against human poliovirus as antiviral affect in agar-diffusion plaque-inhibition test (- => inhibition diameter < = 5 mm); how it was run: as §2
Homo sapiens [22] = species on record: Homo sapiens; experiment: Antiviral activity was evaluated in vitro against human ECHO virus as antiviral affect in agar-diffusion plaque-inhibition test (- => inhibition diameter < = 5 mm); how it was run: as §1

O=C(O)c1ccccc1/N=C(/S)Nc1ccccc1
Antiviral effect (Homo sapiens [1]): Not toxic

CC(=O)Nc1cccc(O)c1 [METACETAMOL]
Antiviral effect [2]: Not toxic
Inhibition zone (Poliovirus 1 [3]): 0 mm
Toxicity zone (Poliovirus 1 [4]): 0 mm

NC(N)=S [THIOUREA]
Antiviral effect [5]: Not toxic
Inhibition zone (Poliovirus 1 [3]): 26 mm
Toxicity zone (Poliovirus 1 [4]): 22 mm

Oc1ccc(/N=C(\S)Nc2ccc(O)cc2)cc1
Antiviral effect (Homo sapiens [6]): Not toxic
Inhibition zone (Poliovirus 1 [3]): 0 mm
Toxicity zone (Poliovirus 1 [4]): 0 mm

Oc1cccc(N/C(S)=N/c2ccccc2)c1
inhibition at 100 µM (cells [7]): 99.4%
Inhibition zone (Poliovirus 1 [3]): 33 mm
Toxicity zone (Poliovirus 1 [4]): 15.8 mm
inhibition at 200 µM (cells [8]): 99.9%

O=C(Nc1ccccc1)Nc1cccc(O)c1
Antiviral effect (Homo sapiens [9]): Not toxic
Toxicity zone [10]: 6.5 mm
inhibition at 100 µM (cells [11]): 66.3%
Antiviral effect (Homo sapiens [12]): Not toxic
Antiviral effect (Homo sapiens [13]): Not toxic
Inhibition zone (Poliovirus 1 [3]): 13.3 mm
Toxicity zone (Poliovirus 1 [4]): 7.3 mm
inhibition at 200 µM (cells [8]): 96.3%
Toxicity zone [14]: 6.5 mm

Oc1ccccc1/N=C(/S)Nc1ccccc1
Antiviral effect [2]: Not toxic
Antiviral effect [15]: Not toxic
Antiviral effect (Homo sapiens [16]): Not toxic

Nc1ccc(NC(=O)Nc2ccccc2)cc1
Antiviral effect [5]: Not toxic
Inhibition zone (Poliovirus 1 [3]): 0 mm
Toxicity zone (Poliovirus 1 [4]): 0 mm

Oc1cccc(/N=C(\S)Nc2cccc(O)c2)c1
Toxicity zone [10]: 29 mm
inhibition at 100 µM (cells [11]): 73.5%
Antiviral effect (Homo sapiens [17]): +/-
Inhibition zone (Poliovirus 1 [3]): 26.7 mm
Toxicity zone (Poliovirus 1 [4]): 11.4 mm
inhibition at 200 µM (cells [8]): 89%
Antiviral effect (Homo sapiens [18]): +/-
Toxicity zone [14]: 33.3 mm

Oc1ccc(N/C(S)=N/c2ccccc2)cc1
Antiviral effect [15]: Not toxic
Antiviral effect (Homo sapiens [12]): +/-

O=C(O)c1ccc(N/C(S)=N/c2ccccc2)cc1
Antiviral effect [2]: Not toxic
Antiviral effect [15]: Not toxic
Antiviral effect (Homo sapiens [1]): Not toxic

Nc1ccccc1/N=C(/S)Nc1ccccc1
Antiviral effect (Homo sapiens [9]): Not toxic
Toxicity zone [10]: 37 mm
Antiviral effect (Homo sapiens [13]): Not toxic
Inhibition zone (Poliovirus 1 [3]): 28 mm
Toxicity zone (Poliovirus 1 [4]): 9 mm
inhibition at 200 µM (cells [8]): 98.7%
Toxicity zone [14]: 41 mm

Nc1cccc(O)c1 [3-AMINOPHENOL]
Antiviral effect [5]: Not toxic
Inhibition zone (Poliovirus 1 [3]): 0 mm
Toxicity zone (Poliovirus 1 [4]): 0 mm

Nc1ccccc1NC(=O)Nc1ccccc1
Antiviral effect [5]: Not toxic
Inhibition zone (Poliovirus 1 [3]): 0 mm
Toxicity zone (Poliovirus 1 [4]): 0 mm

O=C(Nc1ccccc1)Nc1ccc(O)cc1
Antiviral effect [5]: Not toxic
Inhibition zone (Poliovirus 1 [3]): 0 mm
Toxicity zone (Poliovirus 1 [4]): 0 mm

O=C(Nc1ccccc1)Nc1ccccc1O
Antiviral effect [2]: Not toxic
Inhibition zone (Poliovirus 1 [3]): 36.2 mm
Toxicity zone (Poliovirus 1 [4]): 32 mm

O=C(O)c1cccc(N/C(S)=N/c2ccccc2)c1
Antiviral effect [2]: Not toxic
Antiviral effect [15]: Not toxic
Antiviral effect (Homo sapiens [1]): Not toxic

O=C(O)c1ccc(N/C(S)=N/c2ccccc2)cc1O
Inhibition zone (Poliovirus 1 [3]): 36.1 mm
Toxicity zone (Poliovirus 1 [4]): 17.9 mm
inhibition at 200 µM (cells [8]): 99.9%

Nc1ccccc1/N=C(\S)Nc1ccccc1N
Toxicity zone [10]: 43.5 mm
Antiviral effect (Homo sapiens [19]): Not toxic
Inhibition zone (Poliovirus 1 [3]): 53.7 mm
Toxicity zone (Poliovirus 1 [4]): 39.4 mm
Antiviral effect (Homo sapiens [18]): +/-
Toxicity zone [14]: 34 mm

Nc1cccc(NC(=O)Nc2ccccc2)c1
Antiviral effect [5]: Not toxic
Inhibition zone (Poliovirus 1 [3]): 0 mm
Toxicity zone (Poliovirus 1 [4]): 0 mm

Nc1ccc(N/C(S)=N/c2ccccc2)cc1
Antiviral effect (Homo sapiens [20]): Not toxic
Antiviral effect (Homo sapiens [21]): Not toxic
Inhibition zone (Poliovirus 1 [3]): 0 mm
Toxicity zone (Poliovirus 1 [4]): 0 mm
Antiviral effect (Homo sapiens [22]): Not toxic

Nc1cccc(N/C(S)=N/c2ccccc2)c1
Toxicity zone [10]: 20 mm
Inhibition zone (Poliovirus 1 [3]): 28.3 mm
Toxicity zone (Poliovirus 1 [4]): 18 mm
inhibition at 200 µM (cells [8]): 100%
Toxicity zone [14]: 16.7 mm

Nc1ccc(/N=C(\S)Nc2ccc(N)cc2)cc1
Antiviral effect [5]: Not toxic
Inhibition zone (Poliovirus 1 [3]): 0 mm
Toxicity zone (Poliovirus 1 [4]): 0 mm
